These results are taken from article PMC6314015 (Bioorganic & medicinal chemistry, 2018).

Entries after “also recorded” stand apart in the source; their conditions may differ.

One may read the solubility as how much of the substance goes into solution per volume. Low readings indicate a poorly soluble substance, high ones a readily soluble substance.

Data set [1] is described as follows: UV-Vis spectrophotometry of hydrolysis equilibrium in PBS pH 7.4. It is filed as physicochemical. Conditions: for hydrolysis equilibrium constant K: PBS pH 7.4, equilibrated mixtures at various concentrations; for fold improved hydrolytic stability compared to BSIH: from K values. The method, boiled down:
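DMSO stocks were diluted into PBS pH 7.4 (100 μM). Spectra were recorded in 1-cm quartz cuvettes every 1 min over 30 min; 100 μM isoniazid + 100 μM aldehyde fragment served as reference. For K, equilibrated solutions at several initial concentrations were read at 263 and 321 nm, and component concentrations were solved from fitted extinction coefficients. K = [INH][FBA]/[prochelator], averaged across concentrations.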

The test system of data set [2] is ARPE-19 cells. Nature of the data set: Cytoprotection against H2O2-induced oxidative damage. It counts as cell-based, human. The method, boiled down:
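ARPE-19 cells were grown to confluence (DMEM/F12 1:1, 10% FBS, 37 °C, 5% CO2) and washed with MEM. Cells were pretreated 5 h with prochelators or chelators in MEM, then given 200 μM H2O2 (final) and incubated 19 h more. Viability read by CellTiter-Blue, as % of MEM-only control; H2O2-only as negative control; triplicate, SD.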

Data set [3] can be described thus: 1H NMR characterization of hydrolytic stability in D2O. It is filed as physicochemical. The method, boiled down:
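Prochelator stocks (10 mM in DMSO-d6) diluted to 500 μM in D2O with 5% DMSO-d6, or to 200 μM with 2% DMSO-d6 for one analog. Solutions equilibrated 1 h before 1H NMR. Intact prochelator and isoniazid fraction estimated by integrating the hydrazone-compound aromatic peak against the corresponding isoniazid peak.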

Data set [4] concerns ARPE-19 cells. Nature of the data set: Cytoprotection against paraquat-induced oxidative damage. It counts as cell-based, human. Conditions: 10 mM paraquat, 48 h; for cytoprotection against paraquat damage: prochelators; for cytoprotection against paraquat-induced cell death: chelators, Figure S5.
In data set [5] the test system is ARPE-19 retinal pigment epithelial cells. Nature of the data set: Inherent cytotoxicity, CellTiter-Blue viability. Conditions: 72 h incubation, up to 100 μM. It is filed as cell-based, human. The method in brief: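 Confluent ARPE-19 cells (DMEM/F12 1:1 with 10% FBS, 37 °C, 5% CO2) were washed three times with MEM. Cells were exposed to prochelators at 5–100 μM final in MEM with up to 1% DMSO for 72 h. Viability measured by CellTiter-Blue; triplicate runs, standard deviation.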
On the technique in general: Alamar Blue is a resazurin reagent that responds to reducing activity.

The format of data set [6] is binding. Conditions: for calcein fluorescence upon addition of chelator: 4 μM chelator (2 equivalents), 2 μM calcein-Fe^3+, PBS pH 7.4. The method, boiled down: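 Fe3+-calcein formed by equilibrating 4 μM ferric ammonium citrate with 4 μM calcein in PBS for 4 h. Compounds were freshly made at 100 μM in PBS pH 7.4; for activation, 100 μM prochelator was incubated with 5 mM H2O2 for 12 h. 2 μM Fe3+-calcein plus 4 μM compound or mixture, 2 h, 25 °C; fluorescence at 485/535 nm. Triplicate wells averaged; calcein-only wells = 100%.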

The nature of data set [7]: Solubility in aqueous buffers. It is filed as physicochemical. Conditions: aqueous buffer.
The conditions of data set [8]: cited from earlier work.
Data set [9] deals with H9c2 cardiomyoblasts. Conditions: after 72 h; cited from earlier work.
The conditions of data set [10]: cited from earlier work. The source holds these as a separate data set.
The conditions of data set [11]: comparable solutions (500 μM); cited from earlier work.
The conditions of data set [12]: same concentration (500 μM); cited from earlier work.
For data set [13] the following is noted: pH 7.4, total ligand 10 µM, iron 1 µM; cited from earlier work.
The mark [14] stands for this setting: prochelators, 5 h pre-incubation, 200 μM H2O2, viability after 19 h.

For the molecule `CC1(C)OB(c2cc3c(cc2/C=N/NC(=O)c2ccncc2)OCO3)OC1(C)C` [(MD)BSIH, (E)-N’-((6-(4,4,5,5-tetramethyl-1,3,2-dioxaborolan-2-yl)benzo[d][1,3]dioxol-5-yl)methylene)isonicotinohydrazide], in data set [1], the “hydrolysis equilibrium constant K, fold lower than parent BSIH” value was ~ 2 fold; the “hydrolysis equilibrium constant K” value is “(8.0 ± 0.6) × 10^−6 M”; the “fold improved hydrolytic stability compared to BSIH” value worked out at 1.9 fold. Further, in data set [2] (setting [14]), the “concentration effective for cytoprotection” value amounted to 25 µM. Besides, the “hydrolysis fragments in the equilibrated solution” value in data set [3] (200 μM in D2O, 2% DMSO-d6) amounted to 20%. The “cytoprotection against paraquat damage” value in data set [4] is reported as “dose-dependent recovery of cell viability”. Also, in [5], the cytotoxicity result is “non-toxic”. Further, in data set [6] (after H2O2 activation), the “increase in chelator released compared to BSIH” value is 50%.
With `COc1ccc(/C=N/NC(=O)c2ccncc2)cc1B1OC(C)(C)C(C)(C)O1` [(m-OMe)BIIH, (E)-N’-(4-methoxy-3-(4,4,5,5-tetramethyl-1,3,2-dioxaborolan-2-yl)benzylidene)isonicotinohydrazide], in [1] (PBS buffer, Figure S3), the “UV-Vis spectrum over time in PBS buffer” value is given as “remains unchanged over time”. Moreover, in data set [2] (setting [14]), the “cytoprotection from peroxide damage” value is reported as “lack of cytoprotection”. Further, the “hydrolysis products by 1H NMR upon dilution in D2O” value in [3] (500 μM in D2O, 5% DMSO-d6) is listed as “no additional peaks corresponding to potential hydrolysis products were observed”.
For `COc1ccc(/C=N/NC(=O)c2cccnc2)c(B2OC(C)(C)C(C)(C)O2)c1` [(m-OMe)BSNH, (E)-N’-(4-methoxy-2-(4,4,5,5-tetramethyl-1,3,2-dioxaborolan-2-yl)benzylidene)nicotinohydrazide], in [7], the solubility was ≥ 300 µM.
`COc1ccc(/C=N/NC(=O)c2ccncc2)c(O)c1` [(m-OMe)SIH]: the solubility in data set [7] is ≤ 50 µM.
For `COc1ccc(/C=N/NC(=O)c2cccnc2)c(O)c1` [(m-OMe)SNH, (E)-N’-(2-hydroxy-4-methoxybenzylidene)nicotinohydrazide], the solubility in data set [7] was ≥ 300 µM. Moreover, the “calcein fluorescence upon addition of chelator” value in data set [6] is recorded as “more than 90%”.
For `COc1ccc(B2OC(C)(C)C(C)(C)O2)c(/C=N/NC(=O)c2ccncc2)c1` [(p-OMe)BSIH, (E)-N’-(5-methoxy-2-(4,4,5,5-tetramethyl-1,3,2-dioxaborolan-2-yl)benzylidene)isonicotinohydrazide], in data set [1], the “hydrolysis equilibrium constant K” value is recorded as “(1.1 ± 0.1) × 10^−5 M” and the “fold improved hydrolytic stability compared to BSIH” value turned out to be 1.3 fold. Further, the “concentration effective for cytoprotection” value in [2] (setting [14]) came to 25 µM. Also, the “increase in H2O2-dependent conversion rate relative to the m-Cl compound” value in [8] was ~5 fold. The INH at equilibrium in [3] (500 μM in D2O, 5% DMSO-d6, 1 h equilibration) is reported as 15%.
`COc1ccc(O)c(/C=N/NC(=O)c2ccncc2)c1` [(p-OMe)SIH, (E)-N’-(2-hydroxy-5-methoxybenzylidene)isonicotinohydrazide]: the “cytoprotection against paraquat-induced cell death” value in data set [4] was ~ 40%. The “calcein fluorescence upon addition of chelator” value in data set [6] is “more than 90%”.
In the case of `C/C(=N\NC(=O)c1ccncc1)c1ccccc1OCc1ccc(B2OC(C)(C)C(C)(C)O2)cc1` [BHAPI], in data set [9], the TC50 is 37.1 ± 7.7 µM.
On to `CC1(C)OB(c2ccccc2/C=N/NC(=O)c2ccncc2)OC1(C)C` [BSIH, (E)-N’-(2-(4,4,5,5-tetramethyl-1,3,2-dioxaborolan-2-yl)benzylidene)isonicotinohydrazide], for which the “cytoprotection against paraquat damage” value in data set [4] is “failed to protect cells from paraquat damage; also recorded: lack of cytoprotection”. Also, the stability in plasma entry in [10] (10 h incubation in plasma) is on record as “little degradation”. Besides, the cytotoxicity entry in [5] was “non-toxic”. In data set [11], the “intact prochelator at equilibrium” value was 80%. The “SIH generated from peroxide activation” value in data set [12] was 51%.
Turning to `CNC(=S)N/N=C/c1ccccc1B1OC(C)(C)C(C)(C)O1` [BSMTH, (E)-N-methyl-2-(2-(4,4,5,5-tetramethyl-1,3,2-dioxaborolan-2-yl)benzylidene)hydrazine-1-carbothioamide], in data set [2] (setting [14]), the “cytoprotection from peroxide damage” value is reported as “lack of cytoprotection; also recorded: ineffective”. The “cytoprotection against paraquat damage” value in [4] was “lack of cytoprotection”.
In the same order, the values of `CC1(C)OB(c2ccccc2/C=N/NC(=S)Nc2ccccc2)OC1(C)C` [BSPTH, (E)-N-phenyl-2-(2-(4,4,5,5-tetramethyl-1,3,2-dioxaborolan-2-yl)benzylidene)hydrazine-1-carbothioamide] are “modest cellular protection” and “lack of cytoprotection”.
With `O=C(O)CN(CC(=O)O)Cc1cc2c(cc1O)Oc1cc(O)c(CN(CC(=O)O)CC(=O)O)cc1C21OC(=O)c2ccccc21` [Calcein], the pFe in data set [13] is recorded as 20.3.
Take `C/C(=N\NC(=O)c1ccncc1)c1ccccc1O` [HAPI, (E)-N’-(1-(2-hydroxyphenyl)ethylidene)isonicotinohydrazide, reference compound]: the “cytoprotection against paraquat-induced cell death” value in [4] was ~ 40%.
For `O=C(N/N=C/c1ccccc1O)c1ccncc1` [SIH, (E)-N’-(2-hydroxybenzylidene)isonicotinohydrazide], the “cytoprotection against paraquat-induced cell death” value in data set [4] was ~ 40%. Further, in data set [10] (buffer at pH 7.4), the stability in buffer result is on record as “remains intact”. For the same molecule, in data set [10] (cell culture media and plasma), the “stability in cell culture media and plasma” value is on record as “degrades within hours”.
Regarding `CNC(=S)N/N=C/c1ccccc1O` [SMTH, (E)-2-(2-hydroxybenzylidene)-N-methylhydrazine-1-carbothioamide], in data set [2] (chelators, H2O2-stressed cells, Figure S4), the “cytoprotection from peroxide damage” value is reported as “no protective effect”. Besides, the “cytoprotection against paraquat-induced cell death” value in [4] is given as “failed to protect cells”. Also, the “calcein fluorescence upon addition of chelator” value in [6] is “no effect on the quenched signal”.
As for `Oc1ccccc1/C=N/NC(=S)Nc1ccccc1` [SPTH, (E)-2-(2-hydroxybenzylidene)-N-phenylhydrazine-1-carbothioamide], the “cytoprotection against paraquat-induced cell death” value in data set [4] is on record as ~ 40%. For the same molecule, the “calcein fluorescence upon addition of chelator” value in [6] is recorded as “failed to fully restore calcein emission”.
